Experimental data of several laboratories.
Compare with care: the assays were run in different laboratories.
Target: Serine/threonine-protein kinase Nek3 (NEK3, Homo sapiens, UniProt P51956)
Sequence (P51956 1-506, as in one of the studies): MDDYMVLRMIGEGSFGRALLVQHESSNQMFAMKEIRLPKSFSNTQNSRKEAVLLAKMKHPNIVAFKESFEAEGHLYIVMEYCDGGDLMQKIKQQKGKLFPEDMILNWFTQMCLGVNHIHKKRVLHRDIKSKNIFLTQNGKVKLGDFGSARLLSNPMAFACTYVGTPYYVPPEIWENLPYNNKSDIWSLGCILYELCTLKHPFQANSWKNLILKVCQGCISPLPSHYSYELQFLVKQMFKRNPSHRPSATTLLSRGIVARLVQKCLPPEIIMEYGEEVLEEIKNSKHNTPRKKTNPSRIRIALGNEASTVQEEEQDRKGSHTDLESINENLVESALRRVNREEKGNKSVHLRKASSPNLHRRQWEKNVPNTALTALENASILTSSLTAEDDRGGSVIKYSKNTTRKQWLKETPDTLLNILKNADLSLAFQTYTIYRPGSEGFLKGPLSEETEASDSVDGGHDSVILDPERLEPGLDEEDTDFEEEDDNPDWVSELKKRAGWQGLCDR

Cc1cnc(Nc2ccc(C(=O)N3CCC(N4CCCC4)CC3)cc2)nc1-c1cc2ccccc2s1 — remaining binding (binding, competition with immobilised ligand; 1 µM): 2.4%
CC(C)CC(=O)N1CCc2nc(-c3ccc(Br)cc3)nc(N(C)Cc3ccccc3)c2C1 — remaining binding (cell-free assay, competition with immobilised ligand; 0.1 µM): 100%
C=CC(=O)N1CCC(C(=O)NCC(=O)N2CCN(c3nc(-c4cnc(N)nc4C(F)F)nc(N4CCOCC4)n3)CC2)CC1 — remaining binding (binding, competition with immobilised ligand; 1 µM): 51%
CN(c1nccc(-c2cnn3ncccc23)n1)C1CC1 — remaining binding (binding; 1 µM): 87%
COc1ncc2cc3ccccc3nc2c1C#N — remaining binding (cell-free assay, competition with immobilised ligand; 5 µM): 100%
O=C(O)[C@@H]1[C@@H](Cn2nnc3ccccc3c2=O)CC[C@H]1C(=O)c1ccc(OCCC2CCOCC2)cc1 — remaining binding (cell-free assay, competition with immobilised ligand; 1 µM): 83%
N[C@@H]1CCN(c2nccc(-c3cnn4ncccc34)n2)C1 — remaining binding (binding; 1 µM): 95%
O=C(NCc1ncc(C(F)(F)F)cc1Cl)c1ccc2c(c1)C1(CCS(=O)(=O)CC1)[C@H](C1CC1)N2S(=O)(=O)c1ccc(F)cc1 — remaining binding (cell-free assay, competition with immobilised ligand; 1 µM): 100%
F[C@@H]1CCN(c2nccc(-c3cnn4ncccc34)n2)C1 — remaining binding (binding; 1 µM): 90%
O=C(Nc1c[nH]nc1C(=O)NC1CCNCC1)c1cc(F)cc(F)c1 — remaining binding (binding, competition with immobilised ligand; 1 µM): 100%
c1cncc(-c2cccc(Nc3nccc(NC4CCCCC4)n3)c2)c1 — remaining binding (binding, competition with immobilised ligand; 10 µM): 56%
CN(C(=O)c1ccccc1)c1cc(N(C)c2ccc3c(c2)CCc2ccc(C(=O)NCCN4CCOCC4)cc2C3=O)ccc1F — remaining binding (cell-free assay, competition with immobilised ligand; 1 µM): 99%
O=C(NCCCN1CCOCC1)c1ccc(Nc2ncc(Cl)c(-c3ccc(Cl)s3)n2)cc1 — remaining binding (binding, competition with immobilised ligand; 1 µM): 0.5%
C[C@H]1CCN(c2nccc(-c3cnn4ncccc34)n2)C1 — remaining binding (binding; 1 µM): 70%
CCN1CCN(Cc2ccc(C(=O)Nc3ccc(C)c(Oc4ccc5c(c4)CC(=O)N5)c3)cc2C(F)(F)F)CC1 — remaining binding (binding, competition with immobilised ligand; 1 µM): 100%
COc1cnc(Nc2cccc(S(N)(=O)=O)c2)nc1N1CCN(c2ccccc2)CC1 — remaining binding (binding, competition with immobilised ligand; 1 µM): 74%
CC1CCCN1c1nccc(-c2cnn3ncccc23)n1 (stereo not drawn) — remaining binding (binding; 1 µM): 82%
CCCOc1ccc([C@@H]2[C@@H](C(=O)O)[C@H](c3ccc4c(c3)OCO4)CN2CC(=O)Nc2c(CC)cccc2CC)cc1 — remaining binding (cell-free assay, competition with immobilised ligand; 1 µM): 100%
O=C(NCCCN1CCOCC1)c1ccc(Nc2nccc(-c3cc4ccccc4s3)n2)cc1 — remaining binding (binding, competition with immobilised ligand; 1 µM): 2.7%
CN(C)c1nccc(-c2cnn3ncccc23)n1 — remaining binding (binding; 1 µM): 100%
Cc1nccc(COC(=O)N2C[C@@H]3[C@@H](CNC(=O)c4ccc5[nH]nnc5c4)[C@@H]3C2)n1 — remaining binding (cell-free assay, competition with immobilised ligand; 1 µM): 100%
